What all share (assay type): cell-based
The subject of one test is HCT116. Put plainly: Antiproliferative SRB assay, HCT116. As to conditions: Homo sapiens, HCT-116, 72 h, read-out: HCT116 IC50 (μM) ± SD. The method, boiled down:
(§1)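 Cells from ATCC, grown in RPMI-1640 with 10% heat-inactivated FBS and penicillin–streptomycin at 37 °C, 5% CO2. They were trypsinized and seeded 24 h before treatment. Test compound was given at 0.01, 0.1, 1, 10 and 100 μg mL−1 for 72 h beside untreated controls. Cells were fixed in 10% TCA (1 h, 4 °C), stained with 0.4% SRB (10 min, dark), rinsed in 1% acetic acid, dissolved in Tris–HCl, and read at 540 nm.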

A further test relates to HepG2. Description: Antiproliferative SRB assay, HepG2. Particulars: Homo sapiens, HepG2, 72 h, read-out: HepG2 IC50 (μM) ± SD. The method, boiled down: as §1
In another test the test system is MCF-7. Put plainly: Antiproliferative SRB assay, MCF-7. As to conditions: Homo sapiens, MCF7, 72 h, read-out: MCF-7 IC50 (μM) ± SD. The method in brief:
as §1

Another test relates to EA.hy926. Description: SRB assay on normal cells EA.hy926. As to conditions: Homo sapiens, EA.hy 926, 72 h, read-out: EA.hy926 IC50 (μM) ± SD. The method in brief: as §1

The structures appear in SMILES notation.

For the compound `N#CCC(=O)NNc1nc(-c2ccccc2)cs1` [compound 7, 2-cyano-N′-(4-phenylthiazol-2-yl)acetohydrazide], the IC50 was 6.5 µM in the test with HCT116, 9.9 µM in the test on HepG2, 10.3 µM with MCF-7 and 11.6 µM in the test with EA.hy926.

On to `O=C(NNc1nc(-c2ccccc2)cs1)c1cc2ccccc2oc1=O` [6a, 2-Oxo-N′-(4-phenylthiazol-2-yl)-2H-chromene-3-carbohydrazide], for which the IC50 came to 82.5 µM in the test on HCT116, 36.5 µM in the test with HepG2, 72.9 µM with MCF-7 and 31.9 µM in the test with EA.hy926.

`COc1cccc2c1C(=O)c1c(O)c3c(c(O)c1C2=O)C[C@@](O)(C(=O)CO)C[C@@H]3O[C@H]1C[C@H](N)[C@H](O)[C@H](C)O1` [Doxorubicin, reference compound]: the IC50 with HCT116 turned out to be 1.9 µM; in the test on HepG2, 1.6 µM; in the test with MCF-7 it was 2.1 µM; in the test with EA.hy926, 1.7 µM.

The values above are taken from paper PMC11167341 (RSC Advances, 2024).
